For assay [1], the system named is INA-6. The experiment in a line: Inhibition of heat shock response in human INA-6 cells assessed as reduction in HSF-1 mediated upregulation of the heat shock protein HSP72 at 50 uM preincubated for 4 hrs followed by HSP90 inhibitor and HSR inducer NVP-AUY922 addition measured after 4 hrs by ELISA. It is filed as functional, cell-based. An outline of the steps: (§1)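 HSP72 quantified by ELISA in the same protein lysates used for Western blots. INA-6 cells received compound for 4 h, then NVP-AUY922 co-treatment for 4 h more to stimulate HSF1. DMSO-only and NVP-AUY922-only cells served as negative and positive controls.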
(ELISA stands for enzyme-linked immunosorbent assay.)

The subject of assay [2] is INA-6. The experiment in a line: Inhibition of heat shock response in human INA-6 cells assessed as reduction in HSF-1 mediated upregulation of the heat shock protein HSP27 at 50 uM preincubated for 4 hrs followed by HSP90 inhibitor and HSR inducer NVP-AUY922 addition measured after 4 hrs by ELISA. It is filed as functional, cell-based.
The target of assay [3] is Serine/threonine-protein kinase ATR (Homo sapiens) (UniProt Q13535). The experiment in a line: Binding affinity to ATR protein in human INA-6 cells after 3 hrs by nanoLC-MS/MS method. It is filed as cell-based. In outline:
(§2)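 The biotinylated inhibitor was loaded on streptavidin beads, with empty beads as the control. Eluates were trypsin-digested and run by nanoLC-MS/MS. Inhibitor/control ratios came from label-free quantification, taken as medians of five biological replicates. Enrichment was called at Benjamini-Hochberg-adjusted limma p < 0.02.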

Assay [4] deals with CCR4-NOT transcription complex subunit 6-like (Homo sapiens) (UniProt Q96LI5). The experiment in a line: Binding affinity to CCR4-NOT transcription complex subunit 6-like in human INA-6 cells after 3 hrs by nanoLC-MS/MS method. Format: cell-based. In outline: as §2
Assay [5] concerns the target CCR4-NOT transcription complex subunit 1 (Homo sapiens) (UniProt A5YKK6). The experiment in a line: Binding affinity to CCR4-NOT transcription complex subunit 1 in human INA-6 cells after 3 hrs by nanoLC-MS/MS method. Format: cell-based. In outline:
as §2

For assay [6], the target named is CCR4-NOT transcription complex subunit 9 (Homo sapiens) (UniProt Q92600). The assay can be described thus: Binding affinity to RCD1 protein in human INA-6 cells after 3 hrs by nanoLC-MS/MS method. It is filed as cell-based. In outline:
as §2

The subject of assay [7] is INA-6. The experiment in a line: Inhibition of heat shock response in human INA-6 cells assessed as reduction in HSF-1 mediated upregulation of the heat shock protein HSP27 at 50 uM preincubated for 4 hrs followed by HSP90 inhibitor and HSR inducer NVP-AUY922 addition measured after 4 hrs by Western blot method. Format: functional, cell-based. An outline of the steps:
(§3)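 INA-6 myeloma cells pretreated with test compound for 4 h, then co-treated with the HSP90 inhibitor/HSR inducer NVP-AUY922 for a further 4 h. Cells harvested; HSP72, HSP27, HSF1 or phospho-HSF1 probed by Western blot with β-actin as loading control. DMSO-only cells were the negative control; NVP-AUY922-only cells were the positive control.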
On the technique in general: In western blotting, separated proteins are transferred to a membrane and probed.

Assay [8] has as its target DNA-dependent protein kinase catalytic subunit (Homo sapiens) (UniProt P78527). The experiment in a line: Binding affinity to PRKDC protein in human INA-6 cells after 3 hrs by nanoLC-MS/MS method. Format: cell-based. In outline: as §2
Assay [9] addresses CCR4-NOT transcription complex subunit 2 (Homo sapiens) (UniProt Q9NZN8). The assay can be described thus: Binding affinity to CCR4-NOT transcription complex subunit 2 in human INA-6 cells after 3 hrs by nanoLC-MS/MS method. It is filed as cell-based. In outline:
as §2

Assay [10] deals with Serine-protein kinase ATM (Homo sapiens) (UniProt Q13315). The experiment in a line: Binding affinity to ATM protein in human INA-6 cells after 3 hrs by nanoLC-MS/MS method. It is filed as cell-based. An outline of the steps: as §2
The target in assay [11] is CCR4-NOT transcription complex subunit 7 (Homo sapiens) (UniProt Q9UIV1). The assay can be described thus: Binding affinity to CCR4-NOT transcription complex subunit 7 in human INA-6 cells after 3 hrs by nanoLC-MS/MS method. It is filed as cell-based. An outline of the steps: as §2
In assay [12] the target is Serine/threonine-protein kinase mTOR (Homo sapiens) (UniProt P42345). The assay can be described thus: Binding affinity to mTOR protein in human INA-6 cells after 3 hrs by nanoLC-MS/MS method. Format: cell-based. An outline of the steps:
as §2

Assay [13] addresses CCR4-NOT transcription complex subunit 3 (Homo sapiens) (UniProt O75175). The experiment in a line: Binding affinity to CCR4-NOT transcription complex subunit 3 in human INA-6 cells after 3 hrs by nanoLC-MS/MS method. Format: cell-based. An outline of the steps:
as §2

For assay [14], the system named is INA-6. The assay can be described thus: Effect on NVP-AUY922-induced HSF-1 mRNA expression in human INA-6 cells at 50 uM preincubated for 4 hrs followed by NVP-AUY922 addition measured after 4 hrs by RT-PCR method. Format: functional, cell-based. In outline: (§4)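 INA-6 cells exposed to compound for 4 h, then co-treated with 10 nM NVP-AUY922 for another 4 h. Total RNA isolated; HSP27, HSP72 and HSF1 transcripts measured by real-time PCR and normalized to α-tubulin. Means and standard deviations from three independent experiments.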

The subject of assay [15] is INA-6. The experiment in a line: Induction of apoptosis in human INA-6 cells up to 50 uM after 72 hrs by annexin V-FITC/propidium iodide staining-based flow cytometry method. Format: functional, cell-based. An outline of the steps: (§5)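 INA-6 cells incubated three days with DMSO or increasing compound concentrations. Viability read by annexin V-FITC/propidium iodide staining and flow cytometry. Double-negative (viable) fractions used to fit dose-response curves from three independent experiments; mean ± SD reported.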
In general terms: In flow cytometry, cells or beads pass a laser one at a time.

In assay [16] the test system is INA-6. The assay can be described thus: Inhibition of heat shock response in human INA-6 cells assessed as reduction in HSF-1 mediated upregulation of the heat shock protein HSP72 at 50 uM preincubated for 4 hrs followed by HSP90 inhibitor and HSR inducer NVP-AUY922 addition measured after 4 hrs by Western blot method. It is filed as functional, cell-based. In outline: as §3

In assay [17] the test system is INA-6. The experiment in a line: Effect on NVP-AUY922-induced HSF-1 mRNA expression in human INA-6 cells at 12.5 uM preincubated for 4 hrs followed by NVP-AUY922 addition measured after 4 hrs by RT-PCR method. Format: functional, cell-based. In outline: as §4
Assay [18] has as its system INA-6. The assay can be described thus: Inhibition of heat shock response in human INA-6 cells assessed as reduction in HSF-1 mediated upregulation of the heat shock protein HSP72 at 12.5 uM preincubated for 4 hrs followed by HSP90 inhibitor and HSR inducer NVP-AUY922 addition measured after 4 hrs by Western blot method. It is filed as functional, cell-based. In outline:
as §3

For assay [19], the system named is INA-6. The experiment in a line: Induction of apoptosis in human INA-6 cells at 6.3 to 8.6 uM after 72 hrs by annexin V-FITC/propidium iodide staining-based flow cytometry method. It is filed as functional, cell-based. An outline of the steps:
as §5

Assay [20] deals with INA-6. The experiment in a line: Inhibition of heat shock response in human INA-6 cells assessed as reduction in HSF-1 mediated upregulation of the heat shock protein HSP72 at 12.5 uM preincubated for 4 hrs followed by HSP90 inhibitor and HSR inducer NVP-AUY922 addition measured after 4 hrs by ELISA. It is filed as functional, cell-based. In outline:
as §1

The test system of assay [21] is INA-6. The experiment in a line: Inhibition of heat shock response in human INA-6 cells assessed as reduction in HSF-1 mediated upregulation of the heat shock protein HSP27 at 12.5 uM preincubated for 4 hrs followed by HSP90 inhibitor and HSR inducer NVP-AUY922 addition measured after 4 hrs by Western blot method. It is filed as functional, cell-based. In outline:
as §3

Assay [22] deals with INA-6. The experiment in a line: Inhibition of heat shock response in human INA-6 cells assessed as reduction in HSF-1 mediated upregulation of the heat shock protein HSP27 at 12.5 uM preincubated for 4 hrs followed by HSP90 inhibitor and HSR inducer NVP-AUY922 addition measured after 4 hrs by ELISA. It is filed as functional, cell-based.

Each structure is given as a SMILES string. Calls of active or inactive are those of the source. No cut-off for these calls is given here.

CCR4-NOT transcription complex subunit 9 (Homo sapiens), sequence (Q92600 whole entry, one chain of several): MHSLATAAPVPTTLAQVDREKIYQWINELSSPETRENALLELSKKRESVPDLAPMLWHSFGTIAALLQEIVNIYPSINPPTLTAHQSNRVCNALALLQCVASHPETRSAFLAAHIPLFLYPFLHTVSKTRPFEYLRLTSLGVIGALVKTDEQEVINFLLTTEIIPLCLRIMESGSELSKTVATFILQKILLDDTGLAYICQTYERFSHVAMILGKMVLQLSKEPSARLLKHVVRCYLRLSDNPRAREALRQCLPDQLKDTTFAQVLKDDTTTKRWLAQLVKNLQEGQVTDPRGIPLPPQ
CCR4-NOT transcription complex subunit 1 (Homo sapiens), sequence (A5YKK6 whole entry, one chain of several): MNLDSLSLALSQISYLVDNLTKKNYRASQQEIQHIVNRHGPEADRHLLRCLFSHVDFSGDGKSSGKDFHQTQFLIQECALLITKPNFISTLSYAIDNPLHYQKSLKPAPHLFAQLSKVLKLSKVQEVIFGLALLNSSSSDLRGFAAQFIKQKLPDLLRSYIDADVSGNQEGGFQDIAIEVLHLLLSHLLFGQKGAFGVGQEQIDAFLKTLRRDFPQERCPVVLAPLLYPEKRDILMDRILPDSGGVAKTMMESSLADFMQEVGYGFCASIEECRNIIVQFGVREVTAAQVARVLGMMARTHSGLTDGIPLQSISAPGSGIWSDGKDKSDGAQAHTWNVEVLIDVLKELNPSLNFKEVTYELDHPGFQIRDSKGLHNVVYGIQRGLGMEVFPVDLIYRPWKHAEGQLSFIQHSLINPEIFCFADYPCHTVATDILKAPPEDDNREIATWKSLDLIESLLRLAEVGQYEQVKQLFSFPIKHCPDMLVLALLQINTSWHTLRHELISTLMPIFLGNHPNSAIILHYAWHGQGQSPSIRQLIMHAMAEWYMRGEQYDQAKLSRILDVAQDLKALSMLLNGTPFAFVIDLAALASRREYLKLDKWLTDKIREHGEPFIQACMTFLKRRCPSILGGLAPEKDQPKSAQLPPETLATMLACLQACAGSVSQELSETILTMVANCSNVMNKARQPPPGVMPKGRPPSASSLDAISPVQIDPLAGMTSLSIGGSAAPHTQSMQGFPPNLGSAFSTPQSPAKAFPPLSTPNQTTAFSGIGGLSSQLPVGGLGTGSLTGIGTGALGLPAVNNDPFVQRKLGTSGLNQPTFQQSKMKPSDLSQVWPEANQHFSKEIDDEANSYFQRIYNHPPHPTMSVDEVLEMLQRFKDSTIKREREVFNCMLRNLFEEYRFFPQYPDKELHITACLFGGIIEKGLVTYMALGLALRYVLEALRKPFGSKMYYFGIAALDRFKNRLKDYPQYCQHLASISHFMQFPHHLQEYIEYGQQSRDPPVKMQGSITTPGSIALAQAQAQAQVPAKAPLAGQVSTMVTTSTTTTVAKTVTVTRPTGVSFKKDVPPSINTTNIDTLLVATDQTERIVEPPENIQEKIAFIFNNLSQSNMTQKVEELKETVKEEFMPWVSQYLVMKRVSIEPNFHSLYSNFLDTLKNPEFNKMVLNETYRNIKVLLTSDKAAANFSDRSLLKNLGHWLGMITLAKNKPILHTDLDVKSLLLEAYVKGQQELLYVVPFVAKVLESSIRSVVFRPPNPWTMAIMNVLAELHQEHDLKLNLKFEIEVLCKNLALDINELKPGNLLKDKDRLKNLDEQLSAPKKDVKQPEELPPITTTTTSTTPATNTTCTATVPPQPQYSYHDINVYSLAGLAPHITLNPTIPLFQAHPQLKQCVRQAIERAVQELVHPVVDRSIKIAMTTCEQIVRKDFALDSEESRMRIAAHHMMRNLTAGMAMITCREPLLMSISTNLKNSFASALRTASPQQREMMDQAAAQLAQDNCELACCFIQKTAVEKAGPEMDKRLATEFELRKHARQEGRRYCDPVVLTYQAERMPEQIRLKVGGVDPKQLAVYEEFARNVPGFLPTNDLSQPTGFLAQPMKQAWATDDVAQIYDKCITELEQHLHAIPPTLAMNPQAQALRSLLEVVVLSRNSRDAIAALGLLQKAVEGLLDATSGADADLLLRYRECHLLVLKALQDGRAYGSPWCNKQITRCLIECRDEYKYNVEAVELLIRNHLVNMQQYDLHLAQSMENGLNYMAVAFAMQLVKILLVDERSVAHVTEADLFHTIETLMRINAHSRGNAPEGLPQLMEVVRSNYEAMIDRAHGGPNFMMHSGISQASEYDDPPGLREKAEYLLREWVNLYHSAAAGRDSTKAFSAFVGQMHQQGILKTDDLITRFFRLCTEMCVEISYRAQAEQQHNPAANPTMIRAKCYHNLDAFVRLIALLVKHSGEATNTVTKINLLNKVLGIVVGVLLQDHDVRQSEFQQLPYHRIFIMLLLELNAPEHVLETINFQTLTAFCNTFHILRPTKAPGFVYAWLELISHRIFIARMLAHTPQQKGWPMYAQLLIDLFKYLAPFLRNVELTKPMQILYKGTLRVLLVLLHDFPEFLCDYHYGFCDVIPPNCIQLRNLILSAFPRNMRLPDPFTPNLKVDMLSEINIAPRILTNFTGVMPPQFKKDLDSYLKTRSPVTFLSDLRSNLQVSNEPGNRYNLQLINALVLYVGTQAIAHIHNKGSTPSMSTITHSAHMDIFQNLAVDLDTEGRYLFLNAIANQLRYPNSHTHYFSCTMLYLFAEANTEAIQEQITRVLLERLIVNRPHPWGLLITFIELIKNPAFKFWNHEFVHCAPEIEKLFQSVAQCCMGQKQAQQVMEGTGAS
CCR4-NOT transcription complex subunit 3 (Homo sapiens), sequence (O75175 whole entry, one chain of several): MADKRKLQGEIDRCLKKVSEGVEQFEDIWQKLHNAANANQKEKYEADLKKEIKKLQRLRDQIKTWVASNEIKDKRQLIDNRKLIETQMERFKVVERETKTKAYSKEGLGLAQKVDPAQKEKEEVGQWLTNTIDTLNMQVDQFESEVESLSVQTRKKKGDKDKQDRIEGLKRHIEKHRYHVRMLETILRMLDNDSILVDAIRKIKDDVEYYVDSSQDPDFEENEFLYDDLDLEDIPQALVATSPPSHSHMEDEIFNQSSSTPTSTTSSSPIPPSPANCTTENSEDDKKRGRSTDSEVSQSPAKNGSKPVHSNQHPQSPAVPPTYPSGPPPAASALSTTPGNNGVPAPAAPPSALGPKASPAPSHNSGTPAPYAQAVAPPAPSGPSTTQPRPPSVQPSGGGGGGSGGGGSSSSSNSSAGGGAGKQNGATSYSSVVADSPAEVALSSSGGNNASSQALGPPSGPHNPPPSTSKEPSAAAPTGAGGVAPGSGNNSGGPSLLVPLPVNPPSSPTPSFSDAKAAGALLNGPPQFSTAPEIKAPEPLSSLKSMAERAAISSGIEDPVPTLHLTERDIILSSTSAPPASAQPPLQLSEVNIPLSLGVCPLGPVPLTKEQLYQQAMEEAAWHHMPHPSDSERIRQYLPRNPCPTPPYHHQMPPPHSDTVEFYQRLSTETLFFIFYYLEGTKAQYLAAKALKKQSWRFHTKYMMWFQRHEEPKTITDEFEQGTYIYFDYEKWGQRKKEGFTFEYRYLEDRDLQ
CCR4-NOT transcription complex subunit 7 (Homo sapiens), sequence (Q9UIV1 whole entry, one chain of several): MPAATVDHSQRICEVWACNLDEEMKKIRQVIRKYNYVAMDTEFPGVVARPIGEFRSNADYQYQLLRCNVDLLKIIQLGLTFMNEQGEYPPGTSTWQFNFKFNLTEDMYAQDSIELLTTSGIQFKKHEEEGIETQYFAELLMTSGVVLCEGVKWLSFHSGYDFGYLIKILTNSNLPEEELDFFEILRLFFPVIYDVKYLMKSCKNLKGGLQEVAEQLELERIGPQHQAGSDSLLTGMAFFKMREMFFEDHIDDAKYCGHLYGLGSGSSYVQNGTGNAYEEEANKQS
CCR4-NOT transcription complex subunit 2 (Homo sapiens), sequence (Q9NZN8 whole entry, one chain of several): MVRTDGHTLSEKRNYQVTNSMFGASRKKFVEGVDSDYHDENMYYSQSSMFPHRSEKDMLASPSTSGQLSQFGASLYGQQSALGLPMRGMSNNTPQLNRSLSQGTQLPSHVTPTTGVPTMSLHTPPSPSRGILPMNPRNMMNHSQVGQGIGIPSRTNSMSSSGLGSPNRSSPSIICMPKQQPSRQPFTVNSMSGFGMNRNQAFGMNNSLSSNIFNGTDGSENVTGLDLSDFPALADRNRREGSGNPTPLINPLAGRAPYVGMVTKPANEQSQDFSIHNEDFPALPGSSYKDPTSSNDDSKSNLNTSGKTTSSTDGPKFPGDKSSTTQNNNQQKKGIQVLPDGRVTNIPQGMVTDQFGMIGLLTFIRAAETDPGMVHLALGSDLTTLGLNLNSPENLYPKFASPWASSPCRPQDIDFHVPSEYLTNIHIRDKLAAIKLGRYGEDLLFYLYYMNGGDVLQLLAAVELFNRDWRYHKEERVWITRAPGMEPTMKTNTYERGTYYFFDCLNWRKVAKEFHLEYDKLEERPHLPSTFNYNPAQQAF

Take `O=C(CCCC[C@@H]1SC[C@@H]2NC(=O)N[C@@H]21)NCCOCCOCCNCCCCOc1ccc(CCC(=O)N(C2CC2)C(C(=O)NCc2ccccc2)c2ccc(Br)cc2)cc1` (mixture of isomers): the “HSP72 upregulation inhibition (active/not active)” value in the assay with INA-6 [1] was “inactive”. Further, in the assay on INA-6 [2], the “heat shock response inhibition (active/not active)” value was “inactive”. The result in [3], in [4], in [5], in assay [6], in assay [8] and in assay [9] was Active. Besides, the outcome in assay [10], in [11], in assay [12] and in assay [13] was Active. The “activity call (active/not active) for inhibition of HSP27 upregulation” value in the assay on INA-6 [7] was “inactive”.

Regarding `COc1ccc(/C=C/C(=O)N(Cc2ccc(OC)cc2)C(C(=O)NCc2ccccc2)c2ccccc2Br)cc1` (racemic), the “HSP72 upregulation inhibition (active/not active)” value in the assay with INA-6 [1] was “inactive”. For the same compound, the result in the assay on INA-6 [14] and in the assay with INA-6 [15] was inactive. Also, the “activity call (active/not active) for inhibition of HSP27 upregulation” value with INA-6 [7] was “inactive”. Further, the “heat shock response inhibition (active/not active)” value in the assay with INA-6 [16] was “inactive”.

Consider `NCCOCCOCCNCCCCOc1ccc(CCC(=O)N(C2CC2)C(C(=O)NCc2ccccc2)c2ccc(Br)cc2)cc1` (racemic), for which, in the assay with INA-6 [17], the result was inactive. In addition, the inhibition result in the assay on INA-6 [18], with INA-6 [20], in the assay on INA-6 [21] and with INA-6 [22] was “inactive” throughout. Further, the result in the assay on INA-6 [19] was Active.

Source of the values: ChEMBL document CHEMBL4011617, “Ugi Reaction-Derived α-Acyl Aminocarboxamides Bind to Phosphatidylinositol 3-Kinase-Related Kinases, Inhibit HSF1-Dependent Heat Shock Response, and Induce Apoptosis in Multiple Myeloma Cells” (J Med Chem, 2017).
